Test results: ChEMBL document CHEMBL5058577, “EUbOPEN Chemogenomics Library 2 (Multiplex)” (2022)

System: U2OS
Test: Multiplex assay against U2OS
Format: toxicity, cell-based
Conditions: human
In short: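 Phenotypes for tubulin, mitochondrial mass and membrane permeability are expressed as per cents of healthy-nucleus cells. Cells were stained live at seeding with Hoechst33342, BioTracker Green Microtubule Cytoskeleton Dye, MitoTracker Red and Annexin V Alexa Fluor 680, then imaged after compound addition on a CQ1 microscope at 37°C and 5% CO2. Machine-learning gating in CellPathfinder separated Hoechst high-intensity objects from normal cells, divided normal cells by nuclear state (healthy, pyknosed, fragmented) and divided pyknosed cells into mitotic or apoptotic.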

[1] = 12 h, 1 µM, compound concentration 1 uM, replicate 1
[2] = 12 h, 1 µM, compound concentration 1 uM, replicate 2
[3] = 12 h, 10 µM, compound concentration 10 uM, replicate 1
[4] = 12 h, 10 µM, compound concentration 10 uM, replicate 2
[5] = 24 h, 1 µM, compound concentration 1 uM, replicate 1
[6] = 24 h, 1 µM, compound concentration 1 uM, replicate 2
[7] = 24 h, 10 µM, compound concentration 10 uM, replicate 1
[8] = 24 h, 10 µM, compound concentration 10 uM, replicate 2
[9] = 48 h, 1 µM, compound concentration 1 uM, replicate 1
[10] = 48 h, 1 µM, compound concentration 1 uM, replicate 2
[11] = 48 h, 10 µM, compound concentration 10 uM, replicate 1
[12] = 48 h, 10 µM, compound concentration 10 uM, replicate 2

For O=C(NCC(=O)N1CC[C@H](N[C@H]2CC[C@@](O)(c3ccc(-c4ncccn4)cn3)CC2)C1)c1cccc(C(F)(F)F)c1 [PF-4136309], the “Population Apoptotic (%)” value [1] was 79%, the “Population Fragmented Nuclei (%)” value [1] was 25% and the “Population Healthy Nuclei (%)” value [1] was 64%. The “Population Hoechst High Intensity Objects (%)” value [1] was 1%, the “Population Membrane Permeable-Phenotype (%)” value [1] was 6% and the “Population Mitochondria Different-Phenotype (%)” value [1] was 3%. The “Population Mitotic Cells (%)” value [1] was 20%, the “Population Normal (%)” value [1] was 98% and the “Population Pyknosed Nuclei (%)” value [1] was 9%. The “Population Tubulin-Different-Phenotype (%)” value [1] was 4%, the “Total Cell Count” value [1] was 249 and the “Population Apoptotic (%)” value [2] was 93%. For the same compound, the “Population Fragmented Nuclei (%)” value [2] was 13%, the “Population Healthy Nuclei (%)” value [2] was 74% and the “Population Hoechst High Intensity Objects (%)” value [2] was 4%. The “Population Membrane Permeable-Phenotype (%)” value [2] was 11%, the “Population Mitochondria Different-Phenotype (%)” value [2] was 5% and the “Population Mitotic Cells (%)” value [2] was 6%. The “Population Normal (%)” value [2] was 95%, the “Population Pyknosed Nuclei (%)” value [2] was 12% and the “Population Tubulin-Different-Phenotype (%)” value [2] was 8%. For the same compound, the “Total Cell Count” value [2] was 138, the “Population Apoptotic (%)” value [3] was 68% and the “Population Fragmented Nuclei (%)” value [3] was 25%. The “Population Healthy Nuclei (%)” value [3] was 62%, the “Population Hoechst High Intensity Objects (%)” value [3] was 4% and the “Population Membrane Permeable-Phenotype (%)” value [3] was 15%. For the same compound, the “Population Mitochondria Different-Phenotype (%)” value [3] was 4%, the “Population Mitotic Cells (%)” value [3] was 31% and the “Population Normal (%)” value [3] was 95%. For the same compound, the “Population Pyknosed Nuclei (%)” value [3] was 12%, the “Population Tubulin-Different-Phenotype (%)” value [3] was 9% and the “Total Cell Count” value [3] was 242. For the same compound, the “Population Apoptotic (%)” value [4] was 60%, the “Population Fragmented Nuclei (%)” value [4] was 22% and the “Population Healthy Nuclei (%)” value [4] was 66%. The “Population Hoechst High Intensity Objects (%)” value [4] was 1%, the “Population Membrane Permeable-Phenotype (%)” value [4] was 25% and the “Population Mitochondria Different-Phenotype (%)” value [4] was 10%. The “Population Mitotic Cells (%)” value [4] was 40%, the “Population Normal (%)” value [4] was 98% and the “Population Pyknosed Nuclei (%)” value [4] was 11%. The “Population Tubulin-Different-Phenotype (%)” value [4] was 11%, the “Total Cell Count” value [4] was 90 and the “Population Apoptotic (%)” value [5] was 80%. The “Population Fragmented Nuclei (%)” value [5] was 22%, the “Population Healthy Nuclei (%)” value [5] was 69% and the “Population Hoechst High Intensity Objects (%)” value [5] was 1%. The “Population Membrane Permeable-Phenotype (%)” value [5] was 4%, the “Population Mitochondria Different-Phenotype (%)” value [5] was 2% and the “Population Mitotic Cells (%)” value [5] was 20%. For the same compound, the “Population Normal (%)” value [5] was 98%, the “Population Pyknosed Nuclei (%)” value [5] was 8% and the “Population Tubulin-Different-Phenotype (%)” value [5] was 2%. For the same compound, the “Total Cell Count” value [5] was 304, the “Population Apoptotic (%)” value [6] was 91% and the “Population Fragmented Nuclei (%)” value [6] was 16%. For the same compound, the “Population Healthy Nuclei (%)” value [6] was 76%, the “Population Hoechst High Intensity Objects (%)” value [6] was 3% and the “Population Membrane Permeable-Phenotype (%)” value [6] was 5%. The “Population Mitochondria Different-Phenotype (%)” value [6] was 4%, the “Population Mitotic Cells (%)” value [6] was 8% and the “Population Normal (%)” value [6] was 96%. For the same compound, the “Population Pyknosed Nuclei (%)” value [6] was 7%, the “Total Cell Count” value [6] was 169 and the “Population Apoptotic (%)” value [7] was 83%. For the same compound, the “Population Fragmented Nuclei (%)” value [7] was 23%, the “Population Healthy Nuclei (%)” value [7] was 62% and the “Population Hoechst High Intensity Objects (%)” value [7] was 3%. The “Population Membrane Permeable-Phenotype (%)” value [7] was 10%, the “Population Mitochondria Different-Phenotype (%)” value [7] was 3% and the “Population Mitotic Cells (%)” value [7] was 16%. The “Population Normal (%)” value [7] was 96%, the “Population Pyknosed Nuclei (%)” value [7] was 13% and the “Population Tubulin-Different-Phenotype (%)” value [7] was 3%. The “Total Cell Count” value [7] was 271, the “Population Apoptotic (%)” value [8] was 75% and the “Population Fragmented Nuclei (%)” value [8] was 21%. The “Population Healthy Nuclei (%)” value [8] was 70%, the “Population Hoechst High Intensity Objects (%)” value [8] was 0% and the “Population Membrane Permeable-Phenotype (%)” value [8] was 15%. The “Population Mitochondria Different-Phenotype (%)” value [8] was 11%, the “Population Mitotic Cells (%)” value [8] was 25% and the “Population Normal (%)” value [8] was 99%. The “Population Pyknosed Nuclei (%)” value [8] was 7%, the “Population Tubulin-Different-Phenotype (%)” value [8] was 7% and the “Total Cell Count” value [8] was 102. The “Population Apoptotic (%)” value [9] was 87%, the “Population Fragmented Nuclei (%)” value [9] was 14% and the “Population Healthy Nuclei (%)” value [9] was 74%. For the same compound, the “Population Hoechst High Intensity Objects (%)” value [9] was 2%, the “Population Membrane Permeable-Phenotype (%)” value [9] was 4% and the “Population Mitochondria Different-Phenotype (%)” value [9] was 3%. The “Population Mitotic Cells (%)” value [9] was 12%, the “Population Normal (%)” value [9] was 97% and the “Population Pyknosed Nuclei (%)” value [9] was 11%. The “Population Tubulin-Different-Phenotype (%)” value [9] was 3%, the “Total Cell Count” value [9] was 443 and the “Population Apoptotic (%)” value [10] was 96%. The “Population Fragmented Nuclei (%)” value [10] was 12%, the “Population Healthy Nuclei (%)” value [10] was 75% and the “Population Hoechst High Intensity Objects (%)” value [10] was 3%. The “Population Membrane Permeable-Phenotype (%)” value [10] was 6%, the “Population Mitotic Cells (%)” value [10] was 4% and the “Population Normal (%)” value [10] was 96%. The “Population Tubulin-Different-Phenotype (%)” value [10] was 4%, the “Total Cell Count” value [10] was 224 and the “Population Apoptotic (%)” value [11] was 69%. The “Population Fragmented Nuclei (%)” value [11] was 22%, the “Population Healthy Nuclei (%)” value [11] was 61% and the “Population Hoechst High Intensity Objects (%)” value [11] was 4%. The “Population Membrane Permeable-Phenotype (%)” value [11] was 9%, the “Population Mitochondria Different-Phenotype (%)” value [11] was 5% and the “Population Mitotic Cells (%)” value [11] was 30%. The “Population Normal (%)” value [11] was 95%, the “Population Pyknosed Nuclei (%)” value [11] was 15% and the “Population Tubulin-Different-Phenotype (%)” value [11] was 4%. For the same compound, the “Total Cell Count” value [11] was 360, the “Population Apoptotic (%)” value [12] was 92% and the “Population Fragmented Nuclei (%)” value [12] was 20%. The “Population Healthy Nuclei (%)” value [12] was 60%, the “Population Hoechst High Intensity Objects (%)” value [12] was 0% and the “Population Membrane Permeable-Phenotype (%)” value [12] was 15%. The “Population Mitochondria Different-Phenotype (%)” value [12] was 8%, the “Population Mitotic Cells (%)” value [12] was 7% and the “Population Normal (%)” value [12] was 100%. For the same compound, the “Population Pyknosed Nuclei (%)” value [12] was 18% and the “Total Cell Count” value [12] was 138.
